Paper PMC9988221 (Journal of Clinical Psychopharmacology, 2023)
Read-outs that look alike come from different tables or passages of the source.

Assays:
CYP1A2 = target: T1, CYP1A2 (Homo sapiens, UniProt P05177); assay: Reversible CYP inhibition in human liver microsomes, phenacetin substrate
T1 sequence (P05177 1-516): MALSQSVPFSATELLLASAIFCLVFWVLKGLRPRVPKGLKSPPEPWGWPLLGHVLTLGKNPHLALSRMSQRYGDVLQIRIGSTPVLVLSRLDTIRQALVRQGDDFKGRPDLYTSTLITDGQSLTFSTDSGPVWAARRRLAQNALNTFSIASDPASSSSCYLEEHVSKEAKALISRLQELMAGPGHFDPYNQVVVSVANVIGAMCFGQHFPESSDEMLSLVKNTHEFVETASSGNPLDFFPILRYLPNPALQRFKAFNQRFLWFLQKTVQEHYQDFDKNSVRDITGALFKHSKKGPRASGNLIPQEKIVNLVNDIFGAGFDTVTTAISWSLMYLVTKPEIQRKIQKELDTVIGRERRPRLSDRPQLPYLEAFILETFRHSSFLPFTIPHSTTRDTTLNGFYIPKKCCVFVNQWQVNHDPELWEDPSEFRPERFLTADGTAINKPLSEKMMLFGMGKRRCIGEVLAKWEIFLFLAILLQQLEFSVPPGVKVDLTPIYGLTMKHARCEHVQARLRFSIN

Unbound plasma fraction = type: in vitro ADME; settings: derived from other preclinical studies (data not shown)
Safety and tolerability = type: in vivo, human; settings: this study, healthy male participants
Summary of the method: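 Phase I open-label, single-sequence crossover in healthy men. No specific safety endpoints were set. Counts of participants with treatment-emergent AEs (drug-related, serious, special interest, other significant), including clinically relevant physical and neurological examination findings, were analysed in the treated set. End-of-trial visit was 11–16 days after the last test compound dose.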

human hepatocytes = assay: Cell viability of hepatocytes in the induction assay; type: cell-based; settings: hepatocytes from any donor; BI 425809 up to 30 μM
CYP2C8 = target: T2, CYP2C8 (Homo sapiens, UniProt P10632); assay: Reversible CYP inhibition in human liver microsomes, amodiaquine substrate
T2 sequence (P10632 1-490): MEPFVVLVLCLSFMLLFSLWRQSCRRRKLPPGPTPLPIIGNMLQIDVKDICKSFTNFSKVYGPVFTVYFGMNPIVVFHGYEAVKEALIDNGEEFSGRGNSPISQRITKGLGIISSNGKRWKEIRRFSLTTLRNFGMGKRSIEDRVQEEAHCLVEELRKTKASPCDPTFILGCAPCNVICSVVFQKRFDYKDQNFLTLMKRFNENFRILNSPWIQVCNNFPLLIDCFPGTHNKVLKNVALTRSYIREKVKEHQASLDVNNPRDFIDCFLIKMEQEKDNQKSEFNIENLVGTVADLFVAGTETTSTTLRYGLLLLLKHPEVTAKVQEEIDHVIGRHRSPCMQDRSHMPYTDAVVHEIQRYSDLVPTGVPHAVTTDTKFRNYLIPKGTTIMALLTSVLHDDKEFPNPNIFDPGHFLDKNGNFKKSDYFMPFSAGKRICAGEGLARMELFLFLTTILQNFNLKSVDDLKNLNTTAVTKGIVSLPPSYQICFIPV

CYP3A4 mRNA = type: in vitro ADME, human; settings: for Emax for induction of CYP3A4 mRNA levels: 10 to 30 μM BI 425809
CYP3A4/5 = settings: human, human liver microsomes
CYP3A4 [1] = settings: for Emax for induction of CYP3A4 activity: BI 425809 10 to 30 μM, 48 hours
CYP2C9 = CYP2C9 (Homo sapiens, UniProt P11712); assay: Reversible CYP inhibition in human liver microsomes, diclofenac substrate
CYP2C9, sequence (P11712 whole entry): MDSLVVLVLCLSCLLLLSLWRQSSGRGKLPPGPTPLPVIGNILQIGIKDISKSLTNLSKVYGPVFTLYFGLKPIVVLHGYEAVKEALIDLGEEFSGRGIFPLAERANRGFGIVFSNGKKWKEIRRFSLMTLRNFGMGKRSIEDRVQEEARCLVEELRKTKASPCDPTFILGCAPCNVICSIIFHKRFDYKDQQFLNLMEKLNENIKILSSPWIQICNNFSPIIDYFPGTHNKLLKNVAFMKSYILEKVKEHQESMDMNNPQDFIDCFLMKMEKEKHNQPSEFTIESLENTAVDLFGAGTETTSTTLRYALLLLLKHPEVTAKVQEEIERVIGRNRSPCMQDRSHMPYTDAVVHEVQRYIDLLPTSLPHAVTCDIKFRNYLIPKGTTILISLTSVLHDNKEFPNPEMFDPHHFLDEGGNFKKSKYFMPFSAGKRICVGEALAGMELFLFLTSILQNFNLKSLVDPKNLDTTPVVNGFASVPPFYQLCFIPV

CYP3A4 [2] = assay: in vitro; settings: human, Emax for induction of CYP3A4 activity, % of positive control effect
[3] = Attainment of BI 425809 steady state; type: in vivo, human
CYP3A4 [4] = assay: Basic induction model; design: species or system human
CYP2D6 = CYP2D6 (Homo sapiens, UniProt P10635); assay: Reversible CYP inhibition in human liver microsomes, dextromethorphan substrate
CYP2D6, sequence (P10635 whole entry): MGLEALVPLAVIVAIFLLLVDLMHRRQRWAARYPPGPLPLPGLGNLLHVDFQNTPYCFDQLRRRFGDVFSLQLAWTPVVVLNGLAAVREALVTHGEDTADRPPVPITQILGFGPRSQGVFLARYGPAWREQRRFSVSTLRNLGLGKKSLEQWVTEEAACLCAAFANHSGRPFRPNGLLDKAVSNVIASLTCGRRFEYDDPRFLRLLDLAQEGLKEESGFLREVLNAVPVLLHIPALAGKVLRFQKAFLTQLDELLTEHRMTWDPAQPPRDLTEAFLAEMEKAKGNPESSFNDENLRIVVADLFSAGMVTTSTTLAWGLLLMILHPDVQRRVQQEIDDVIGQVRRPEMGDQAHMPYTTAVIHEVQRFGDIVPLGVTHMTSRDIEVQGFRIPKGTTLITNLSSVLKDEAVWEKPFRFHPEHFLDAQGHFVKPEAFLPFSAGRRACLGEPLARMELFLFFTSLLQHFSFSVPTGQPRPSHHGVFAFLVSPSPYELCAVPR

[5] = cited from earlier work
CYP2B6 = target: T3, CYP2B6 (Homo sapiens, UniProt P20813); assay: Reversible CYP inhibition in human liver microsomes, bupropion substrate
T3 sequence (P20813 1-491): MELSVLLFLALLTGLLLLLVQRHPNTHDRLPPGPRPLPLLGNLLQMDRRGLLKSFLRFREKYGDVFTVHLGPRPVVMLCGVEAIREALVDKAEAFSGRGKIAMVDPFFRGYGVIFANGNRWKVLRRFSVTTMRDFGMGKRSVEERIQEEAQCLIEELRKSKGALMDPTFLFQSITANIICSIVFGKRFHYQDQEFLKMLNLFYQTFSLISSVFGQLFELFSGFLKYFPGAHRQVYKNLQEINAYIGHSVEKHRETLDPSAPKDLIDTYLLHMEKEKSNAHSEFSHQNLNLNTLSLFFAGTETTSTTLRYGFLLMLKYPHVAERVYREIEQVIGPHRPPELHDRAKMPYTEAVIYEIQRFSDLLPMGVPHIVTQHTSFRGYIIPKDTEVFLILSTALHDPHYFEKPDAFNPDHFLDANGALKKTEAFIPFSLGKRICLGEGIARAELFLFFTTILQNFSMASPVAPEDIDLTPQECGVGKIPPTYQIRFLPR

P-gp = P-gp (Homo sapiens, UniProt P08183); type: in vitro ADME
P-gp, sequence (P08183 whole entry): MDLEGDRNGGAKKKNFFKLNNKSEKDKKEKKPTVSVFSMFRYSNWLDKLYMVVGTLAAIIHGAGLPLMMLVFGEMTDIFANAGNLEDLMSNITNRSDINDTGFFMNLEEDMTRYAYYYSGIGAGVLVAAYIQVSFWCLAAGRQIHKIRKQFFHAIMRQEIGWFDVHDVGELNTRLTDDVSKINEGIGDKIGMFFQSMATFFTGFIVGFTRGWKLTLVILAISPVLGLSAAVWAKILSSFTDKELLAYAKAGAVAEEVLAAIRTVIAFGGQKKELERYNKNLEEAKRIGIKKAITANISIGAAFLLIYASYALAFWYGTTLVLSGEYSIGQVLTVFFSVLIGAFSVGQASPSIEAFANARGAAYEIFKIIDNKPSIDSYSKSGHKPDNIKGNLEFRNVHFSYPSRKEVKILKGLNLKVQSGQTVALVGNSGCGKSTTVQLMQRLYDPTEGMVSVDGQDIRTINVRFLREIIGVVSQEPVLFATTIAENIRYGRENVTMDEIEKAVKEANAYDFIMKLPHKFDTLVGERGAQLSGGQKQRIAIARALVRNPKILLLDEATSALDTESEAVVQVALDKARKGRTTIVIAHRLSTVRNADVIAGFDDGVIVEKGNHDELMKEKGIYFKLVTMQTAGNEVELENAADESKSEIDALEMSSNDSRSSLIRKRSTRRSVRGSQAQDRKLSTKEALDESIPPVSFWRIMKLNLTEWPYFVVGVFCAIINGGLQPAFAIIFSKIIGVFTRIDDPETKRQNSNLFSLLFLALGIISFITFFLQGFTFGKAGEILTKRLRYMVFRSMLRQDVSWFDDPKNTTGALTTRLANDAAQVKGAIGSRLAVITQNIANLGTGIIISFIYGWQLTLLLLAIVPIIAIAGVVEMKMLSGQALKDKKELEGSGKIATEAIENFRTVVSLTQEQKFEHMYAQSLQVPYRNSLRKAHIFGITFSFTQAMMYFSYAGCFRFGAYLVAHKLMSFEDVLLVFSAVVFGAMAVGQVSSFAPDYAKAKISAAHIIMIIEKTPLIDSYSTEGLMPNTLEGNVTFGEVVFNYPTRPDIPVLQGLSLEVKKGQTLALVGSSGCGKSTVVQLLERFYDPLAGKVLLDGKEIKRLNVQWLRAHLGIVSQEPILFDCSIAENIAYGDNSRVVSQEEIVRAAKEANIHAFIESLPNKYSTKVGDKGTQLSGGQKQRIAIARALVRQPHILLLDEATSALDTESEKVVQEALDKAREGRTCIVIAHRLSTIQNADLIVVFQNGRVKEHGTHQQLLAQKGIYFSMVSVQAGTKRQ
Summary of the method: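 Bidirectional Caco-2 monolayer transport in HBSS with 15 mM HEPES, pH 7.4, after 30 min equilibration. [³H]digoxin (1 μM) went in the donor side, and test compound (1–100 μM) or zosuquidar (1 μM) on both sides. After 30 min preincubation, sampling ran to 90 min and was read by scintillation counting. Papp gave the B-to-A/A-to-B efflux ratio, and IC50 with slope factor came from nonlinear regression of efflux ratio against inhibitor concentration.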

[6] = type: in vivo, human; settings: once-daily BI 425809 25 mg; midazolam exposure
CYP2C19 = CYP2C19 (Homo sapiens, UniProt P33261); assay: Reversible CYP inhibition in human liver microsomes, S-mephenytoin substrate
CYP2C19, sequence (P33261 whole entry): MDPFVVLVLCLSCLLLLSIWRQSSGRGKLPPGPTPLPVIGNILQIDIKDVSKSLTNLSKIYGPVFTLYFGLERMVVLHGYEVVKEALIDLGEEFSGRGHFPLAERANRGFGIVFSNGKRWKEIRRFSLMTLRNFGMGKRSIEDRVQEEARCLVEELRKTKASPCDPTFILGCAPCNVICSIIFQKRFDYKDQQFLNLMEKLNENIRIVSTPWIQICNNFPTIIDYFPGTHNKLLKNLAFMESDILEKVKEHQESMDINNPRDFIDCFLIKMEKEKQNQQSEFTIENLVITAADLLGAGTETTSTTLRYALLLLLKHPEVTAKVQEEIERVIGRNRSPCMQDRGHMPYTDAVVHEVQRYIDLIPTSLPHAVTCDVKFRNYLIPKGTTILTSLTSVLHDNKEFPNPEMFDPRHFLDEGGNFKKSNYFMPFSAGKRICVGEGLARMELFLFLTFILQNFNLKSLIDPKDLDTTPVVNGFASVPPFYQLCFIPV

## C[C@@H](Oc1ccc(S(C)(=O)=O)cc1C(=O)N1C[C@@H]2C[C@]2(c2cc(C(F)(F)F)on2)C1)C(F)(F)F [BI 425809]
CYP1A2
  IC50: > 100 µM
Unbound plasma fraction
  unbound plasma fraction: 0.196
Safety and tolerability
  tolerability: well tolerated
Human hepatocytes
  cell viability relative to vehicle control: No decrease in cell viability
CYP2C8
  IC50: > 100 µM
CYP3A4 mRNA; hepatocytes donor 1
  Emax for induction of CYP3A4 mRNA levels: 14 fold
CYP3A4 mRNA; hepatocytes donor 2
  Emax for induction of CYP3A4 mRNA levels: 13 fold
CYP3A4 mRNA; hepatocytes donor 3
  Emax for induction of CYP3A4 mRNA levels: 37 fold
CYP3A4 mRNA; hepatocytes from donors 1, 2, and 3
  induction of CYP3A4 mRNA levels (in words): concentration-dependent induction
CYP3A4 mRNA; human, sandwich-cultured primary human hepatocytes
  EC50 at 48 h: 1.96 µM
CYP3A4 mRNA; mRNA levels of all three donors fitted to 3-parameter sigmoidal model
  Emax for induction of CYP3A4: 18.7 fold
CYP3A4/5
  IC50: > 100 µM
CYP3A4 [1]; hepatocytes donor 1
  Emax for induction of CYP3A4 activity: 10 fold
CYP3A4 [1]; hepatocytes donor 2
  Emax for induction of CYP3A4 activity: 3.4 fold
CYP3A4 [1]; hepatocytes donor 3
  Emax for induction of CYP3A4 activity: 6.6 fold
CYP3A4 [1]; human hepatocytes
  induction of CYP3A4 activity (in words): Concentration-dependent induction
CYP2C9
  IC50: 54.9 µM
CYP3A4 [2]
  Emax: 37%
[3]; BI 425809 25 mg once daily, Cpre on days 8, 9, 10
  steady state reached by: ≤ 8 days
[3]; pairwise comparisons of days 8, 9, and 10 in period 2
  adjusted gMean ratios of Cpre of the compared sampling time points: ~100%
CYP3A4 [4]; basic model, 2020 FDA guidance, unbound plasma fraction 0.196
  R3 (change in hepatic metabolic clearance of a sensitive CYP3A4 substrate): 0.12
CYP3A4 [4]; input of the basic induction model
  Imax,u, maximum unbound plasma concentration: approximately 121 nM
CYP2D6
  IC50: > 100 µM
[5]; doses of 10 mg and 25 mg, healthy volunteers
  increase of cerebrospinal fluid glycine levels, average: 50%
[5]; once-daily oral administration up to 75 mg, Phase I studies
  tolerability: generally well tolerated
[5]; previous study
  steady state reached after: 6 days
CYP2B6
  IC50: > 100 µM
P-gp
  IC50: 14 µM
P-gp; Caco-2 cell monolayer, zosuquidar 1 μM, BI 425809 1-100 μM
  effect on P-gp-mediated transcellular transport of digoxin (in words): concentration-dependent inhibition
P-gp; I2 = dose[mol]/250 mL
  I2/IC50 ratio: approximately 13
[6]
  CYP3A4 induction in vivo (in words): mild inducer of CYP3A4 in vivo
CYP2C19
  IC50: > 100 µM
